Screening data deposited in PubChem by Broad Institute.
Sampled rows, rich in hits. Any-hit rate of the full collection: about 1.3%.
S100A4 inh HTS: inhibitors of S100A4-myosin IIA peptide binding, primary screen, biochemical, fluorescence polarization, TAMRA-MyoIIA peptide; 360,000 compounds, 0.14% hits; inhibition, % at 10.7 µM; AID 652163, 2013; Protein S100-A4 (Homo sapiens), P26447;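 active = mean inhibition of at least 70% across replicates, with every replicate also reaching that level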
Target sequence (P26447 whole entry, looked up): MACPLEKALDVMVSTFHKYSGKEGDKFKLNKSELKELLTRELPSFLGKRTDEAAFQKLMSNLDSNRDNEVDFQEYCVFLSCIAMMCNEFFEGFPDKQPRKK
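Test system – S100A4 monomer (human) · Compound – single-point compound testing · Schedule – 5 min incubation before reading · Probe or stimulus – TAMRA-labelled myosin IIA heavy-chain peptide probe, 5 nM · Benchmarks – neutral control DMSO, positive control TFP · Medium – Calcium-containing HEPES buffer, pH 7.2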
CASP6 VEID inh: human caspase-6 inhibitors, primary screen, biochemical, VEID-R110 fluorescence, single point, set 2; P55212; purified caspase-6, Z-VEID-R110 cleavage fluorescence; 350,000 compounds, 0.53% hits; inhibition, % at 12.5 µM;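 active = mean inhibition across replicates at least about 35%, with every replicate also reaching that limit, limit read from the data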;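 note: 0% = median of neutral control wells and 100% = no fluorescence left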
MLL AF4-AF9 inh: inhibitors of AF4 peptide binding to AF9, primary screen, biochemical, AlphaScreen, biotin-AF4 peptide, FLAG-AF9, single point; inhibition, % at 10 µM; Protein AF-9 (Homo sapiens), P42568; 350,000 compounds, 0.47% hits;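 active = every replicate reaching a set inhibition limit, whatever the replicate mean, cut at about 25% in these data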;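 note: 0% = plate neutral control median and 100% = total signal loss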
RAD52 anneal inh: RAD52 DNA annealing inhibitors, primary screen, biochemical, FRET, single point, set 2 | DNA repair protein RAD52 homolog (Homo sapiens), P43351 | recombinant RAD52 DNA annealing, FRET fluorescence | inhibition, % at 18.7 µM | 360,000 compounds, 0.46% hits | AID 651710, 2012;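 active = every replicate showing at least 50% inhibition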
Target sequence (P43351 whole entry, looked up): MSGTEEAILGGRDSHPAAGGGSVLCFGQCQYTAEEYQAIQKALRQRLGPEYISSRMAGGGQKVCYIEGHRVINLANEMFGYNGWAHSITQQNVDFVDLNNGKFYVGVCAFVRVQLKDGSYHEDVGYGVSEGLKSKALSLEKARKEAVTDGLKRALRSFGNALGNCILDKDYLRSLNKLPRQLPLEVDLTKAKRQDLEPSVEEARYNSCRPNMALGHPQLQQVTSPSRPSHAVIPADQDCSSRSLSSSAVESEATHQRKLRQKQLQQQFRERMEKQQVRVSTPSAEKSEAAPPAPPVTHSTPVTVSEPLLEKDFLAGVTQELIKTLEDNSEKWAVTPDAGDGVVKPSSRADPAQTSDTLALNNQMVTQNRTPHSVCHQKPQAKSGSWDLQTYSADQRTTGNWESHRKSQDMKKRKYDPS
RAD54 inh: inhibitors of human RAD54 branch migration, primary screen, biochemical, fluorescence, single point; RAD54 Holliday junction branch migration, FAM/BHQ fluorescence; AID 602329, 2012; inhibition, % at 10.4 µM; 360,000 compounds, 0.14% hits;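 active = mean normalized replicate activity at least 40 and at least half of replicates scoring 40 or more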;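 note: 0% = median of neutral control wells and 100% = median of positive control wells; inhibitors cause a drop in the FAM fluorescence signal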
Xi reactivation: activators of inactive X chromosome reactivation, primary screen, imaging, XiGFP fibroblasts, GFP high-content imaging, set 2. XiGFP mouse fibroblasts, % GFP-positive cells imaging, 3 d; cells co-treated with 5-aza-dC sensitizer; scaled so ellipticine positive control = 100%. activation, % at 7.58 µM. 360,000 compounds, 0.055% hits;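 active = mean normalized replicate activation at least 10% and every replicate at or above 10%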;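 note: 0% = median of on-plate neutral control wells and 100% = ellipticine 6 µM median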
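Material: XiGFP fibroblasts, SV40-immortalized. Buffer or medium: DMEM plus 5-aza-dC sensitizer. Compound: single concentration per compound, delivered by pin transfer. Times: 3 days compound exposure. Controls: ellipticine 6 µM.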
Alpha interfer: AlphaScreen signal interference counter-screen, dose response, artefact control, biochemical, cherry-picked samples, luminescence; AID 720494, 2013; AC50, µM (top dose mostly 12 µM), for the others: top-dose activity change, negative = inhibition; 530 compounds, 45% hits; shares compounds with MLL AF4-AF9 inh; cut-off not given, nearly all actives have AC50 up to about 14 µM
An asterisk follows results filed as active; ! = not active in a repeat.

What do the screens show for `COCC(=O)N[C@@H]1C=C[C@H](CC(=O)N2CCCCC2)O[C@@H]1CO`?
Xi reactivation: 0

Results for C[C@H](CO)N1C[C@H](C)[C@@H](CN(C)C(=O)C2CCC2)Oc2cc(-c3ccc(C(=O)N(C)C)cc3)ccc2S1(=O)=O ?
S100A4 inh HTS: -2; CASP6 VEID inh: 2; MLL AF4-AF9 inh: -2; RAD52 anneal inh: 6; RAD54 inh: 10; Xi reactivation: -1

How did O=[N+]([O-])c1ccccc1/C=C/C=N/N1CCCCC1 do in these assays?
S100A4 inh HTS: -6; CASP6 VEID inh: 0; MLL AF4-AF9 inh: 26*; RAD52 anneal inh: -11; Xi reactivation: 0; Alpha interfer: 13µM*

Results for Cc1ncc(CO)c(/C=N/NC(=S)Nc2ccc(Cl)c(Cl)c2)c1O ?
S100A4 inh HTS: 4; CASP6 VEID inh: 5; MLL AF4-AF9 inh: 30*; RAD52 anneal inh: -3; Xi reactivation: 0; Alpha interfer: 13µM*

How did CN1CCN(C(c2ccc(Br)cc2)c2cc(Cl)c3cccnc3c2O)CC1 (stereo not given) do in these assays?
S100A4 inh HTS: 0; CASP6 VEID inh: -4; MLL AF4-AF9 inh: 84*; RAD52 anneal inh: 7; RAD54 inh: 3; Xi reactivation: 0; Alpha interfer: 2.8µM*

What do the screens show for `C#CCOCCOCCOCCNc1nc(N2CCN(C(=O)[C@H](CCCCN)n3cc([C@@H](N)C(C)CC)nn3)CC2)nc(N2CCN(C(=O)[C@H](CCCCN)n3cc([C@@H](N)CC(C)C)nn3)CC2)n1` (stereo not given in full)?
S100A4 inh HTS: -4; CASP6 VEID inh: -324; MLL AF4-AF9 inh: 56*; RAD52 anneal inh: 37; RAD54 inh: 35; Xi reactivation: 0; Alpha interfer: -3%

Results for CC1NC(=O)NC1CCCCCC(=O)Nc1ccc(F)c(Cl)c1 (stereo not given) ?
S100A4 inh HTS: -13; CASP6 VEID inh: -6; MLL AF4-AF9 inh: 93*; RAD52 anneal inh: -20; Xi reactivation: 0; Alpha interfer: 0.6µM*

Results for O=C(NCCCN1CCCC1=O)C1CCN(S(=O)(=O)c2cccc(C(F)(F)F)c2)CC1 ?
S100A4 inh HTS: -5; CASP6 VEID inh: -267; MLL AF4-AF9 inh: 27*; RAD52 anneal inh: 4; RAD54 inh: -7; Xi reactivation: 0; Alpha interfer: -11%

What do the screens show for `Fc1ccc(C(c2ccc(F)cc2)N2CCN(C/C=C/c3ccccc3)CC2)cc1`?
S100A4 inh HTS: 0; CASP6 VEID inh: -1; MLL AF4-AF9 inh: 34*!; RAD52 anneal inh: -3; RAD54 inh: 8; Xi reactivation: 0; Alpha interfer: 11%

Results for O=C(C[C@H]1C=C[C@@H](NC(=O)Nc2ccccc2F)[C@@H](CO)O1)NCc1ccccc1 ?
S100A4 inh HTS: 8; CASP6 VEID inh: 3; MLL AF4-AF9 inh: -5; RAD52 anneal inh: 1; Xi reactivation: 0

Results for NC1=NC[C@H](Cc2ccc(O)cc2)N1CCc1cccc2ccccc12 ?
S100A4 inh HTS: 1; CASP6 VEID inh: 30; MLL AF4-AF9 inh: 32*; RAD52 anneal inh: 5; RAD54 inh: 48; Xi reactivation: 0; Alpha interfer: -29%

How did N#C[C@H]1[C@@H](c2ccccc2C2=CCCCC2)[C@H](CO)N1C(=O)c1cccc(F)c1 do in these assays?
S100A4 inh HTS: 3; CASP6 VEID inh: -3; MLL AF4-AF9 inh: -2; RAD52 anneal inh: 7; Xi reactivation: 0

How did CCCNC(=O)N1CC2(CN(C(=O)COC)C2)c2c(n(C)c3cc(OC)ccc23)[C@@H]1CO do in these assays?
S100A4 inh HTS: 5; CASP6 VEID inh: 2; MLL AF4-AF9 inh: -2; RAD52 anneal inh: 3; Xi reactivation: 0

Results for Nc1ccc2ccc(O)cc2c1 ?
S100A4 inh HTS: -1; CASP6 VEID inh: 4; MLL AF4-AF9 inh: 7; RAD52 anneal inh: -15; RAD54 inh: -1; Xi reactivation: 0

How did COc1ccc(S(=O)(=O)N(C)C[C@@H]2Oc3ccc(NC(=O)c4ccncc4)cc3CC(=O)N([C@@H](C)CO)C[C@H]2C)cc1 do in these assays?
S100A4 inh HTS: 4; CASP6 VEID inh: 1; MLL AF4-AF9 inh: 0; RAD52 anneal inh: 0; RAD54 inh: 0; Xi reactivation: -1

How did CCCNC(=O)Nc1ccc2c(c1)C(=O)N(C)C[C@H](OC)[C@H](C)CN(CCC(F)(F)F)[C@H](C)CO2 do in these assays?
Xi reactivation: 0

What do the screens show for `S=C(c1ccc(-c2cccc(Cl)c2)o1)N1CCOCC1`?
S100A4 inh HTS: 0; CASP6 VEID inh: 4; MLL AF4-AF9 inh: 29*; RAD52 anneal inh: -8; RAD54 inh: 0; Alpha interfer: -12%

How did Cc1c(C(=O)NCC(c2ccco2)N(C)C)oc2c(Cl)cccc12 (stereo not given) do in these assays?
S100A4 inh HTS: -7; CASP6 VEID inh: -2; MLL AF4-AF9 inh: inconclusive; RAD52 anneal inh: -22; RAD54 inh: -13; Xi reactivation: 0; Alpha interfer: -22%

What do the screens show for `CCC(=O)NC[C@@H]1N[C@@H](CO)[C@H]1c1ccc(-c2cccc(C#N)c2)cc1`?
S100A4 inh HTS: -8; CASP6 VEID inh: 3; MLL AF4-AF9 inh: -1; RAD52 anneal inh: -140; RAD54 inh: 3; Xi reactivation: 0

What do the screens show for `C#CCOCCOCCOCCNc1nc(N2CCN(C(=O)C([C@@H](C)O)n3cc([C@@H](N)CCCCN)nn3)CC2)nc(N2CCN(C(=O)C([C@@H](C)O)n3cc([C@@H](N)CCCCN)nn3)CC2)n1` (stereo not given in full)?
S100A4 inh HTS: 16; CASP6 VEID inh: -214; MLL AF4-AF9 inh: 39*; RAD52 anneal inh: 10; RAD54 inh: -6; Xi reactivation: 0; Alpha interfer: 17%

How did CCCN1CCN(CCCNC(=O)CCn2nc(-c3ccccc3)ccc2=O)CC1 do in these assays?
S100A4 inh HTS: -6; CASP6 VEID inh: 0; MLL AF4-AF9 inh: -5; RAD52 anneal inh: -23; RAD54 inh: -8; Xi reactivation: 0

How did COc1ccc(C)cc1Nc1n[n+](-c2ccccc2)c(-c2c(Cl)cccc2Cl)s1 do in these assays?
S100A4 inh HTS: -8; CASP6 VEID inh: 1; MLL AF4-AF9 inh: 45*; RAD52 anneal inh: 16; Xi reactivation: 0; Alpha interfer: -20%

Results for CN1\C(=C/C=C/C=C/C=[N+](C)C)C(C)(C)c2ccccc21 ?
S100A4 inh HTS: 3; CASP6 VEID inh: -3; MLL AF4-AF9 inh: 41*; RAD52 anneal inh: -92; Xi reactivation: 0; Alpha interfer: 9.8µM*
